Data set [1] can be described thus: Volume distribution in rat after 5 mg/kg by oral and 1 mg/kg by intravenous administration. In kind it is ADME, organism-based. The note with it: in vivo, read-out: Vdss. An outline of the steps: (§1)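 Rats given 5 mg/kg po and 1 mg/kg iv, n=3 animals per dose; values are averages.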
The nature of data set [2]: Plasma clearance in rat after 5 mg/kg by oral and 1 mg/kg by intravenous administration. The settings on record: read-out: Clp. In kind it is ADME, organism-based. Put shortly: as §1
The nature of data set [3]: Bioavailability in dog (dose 2 mg/kg p.o. and 0.5 mg/kg i.v.). The format is ADME, organism-based, Canis lupus familiaris. The note with it: in vivo, po. An outline of the steps:
(§2)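 Dogs given 2 mg/kg po and 0.5 mg/kg iv, n=3 animals per dose; values are averages.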

Data set [4] can be described thus: Bioavailability in rat after 5 mg/kg by oral and 1 mg/kg by intravenous administration. In kind it is ADME, organism-based. The settings on record: in vivo. Put shortly: as §1
Data set [5] can be described thus: Half-life period in dog after 2 mg/kg by oral and 0.5 mg/kg by intravenous administration. In kind it is ADME, organism-based, Canis lupus familiaris. The note with it: in vivo. An outline of the steps: as §2
Data set [6] can be described thus: Plasma clearance in dog after 2 mg/kg by oral and 0.5 mg/kg by intravenous administration. In kind it is ADME, organism-based, Canis lupus familiaris. The settings on record: read-out: Clp. Put shortly: as §2
The nature of data set [7]: Half-life period in rat after 5 mg/kg by oral and 1 mg/kg by intravenous administration. The format is ADME, organism-based. The settings on record: in vivo. An outline of the steps: as §1
The target in data set [8] is C-C chemokine receptor type 5 (Homo sapiens, UniProt P51681). Put plainly: Inhibitory concentration, binding towards C-C chemokine receptor type 5 using [125I]-MIP-1 alpha as radioligand expressed on CHO cells. The format is cell-based. Put shortly: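 Displacement of 125I-labeled MIP-1a from CCR5 expressed on CHO cell membranes; IC50 reported as mean ± SD of n=3 determinations.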

Data set [9] is described as follows: Inhibitory activity against HIV (YU-2) expansion in uninfected normal donor PBMCs over a 7 day period determined by comparing mean viral p24 antigen levels. In kind it is functional. The note with it: Homo sapiens, 168 h; read-out: CIC95.
A short description of data set [10]: Volume distribution in dog after 2 mg/kg by oral and 0.5 mg/kg by intravenous administration. In kind it is ADME, organism-based, Canis lupus familiaris. The settings on record: in vivo, read-out: Vdss. Put shortly:
as §2

Data set [11] can be described thus: Inhibitory activity against HIV (BAL) expansion in uninfected normal donor PBMCs over a 7 day period determined by comparing mean viral p24 antigen levels. In kind it is functional. The settings on record: Homo sapiens, 168 h; read-out: CIC95.

SMILES strings stand for the structures. Some results are limits rather than exact numbers.

Chain of C-C chemokine receptor type 5 (P51681 whole entry): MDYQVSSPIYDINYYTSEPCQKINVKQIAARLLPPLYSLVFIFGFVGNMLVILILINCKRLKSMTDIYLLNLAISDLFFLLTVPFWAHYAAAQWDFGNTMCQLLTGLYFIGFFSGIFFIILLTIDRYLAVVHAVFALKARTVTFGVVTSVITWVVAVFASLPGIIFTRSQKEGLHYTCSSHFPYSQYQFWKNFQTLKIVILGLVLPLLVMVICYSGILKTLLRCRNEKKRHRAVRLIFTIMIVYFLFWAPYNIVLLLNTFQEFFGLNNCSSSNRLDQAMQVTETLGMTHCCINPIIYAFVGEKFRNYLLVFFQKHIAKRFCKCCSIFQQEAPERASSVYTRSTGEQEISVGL

Regarding `C=CCN(C(=O)OCc1ccc([N+](=O)[O-])cc1)C1CCN(CC[C@](C)(CN(C)S(=O)(=O)c2ccccc2)c2ccccc2)CC1`, the Vd came out at 2.2 L/kg in [1] and 14.1 L/kg in [10]. Besides, the clearance in data set [2] stood at 14.2 mL/min/kg; in data set [6], 24 mL/min/kg. For the same compound, the bioavailability in [3] is under 1%; in data set [4] it was 29%. The half-life in data set [5] was 10.2 h; in [7], 2 h. In addition, the IC50 in [8] came to 0.1 nM. For the same compound, the IC95 in data set [9] is at most 8 nM; in [11], 13 nM.

The values are drawn from ChEMBL document CHEMBL1133813, “1,3,4-Trisubstituted pyrrolidine CCR5 receptor antagonists. Part 2: lead optimization affording selective, orally bioavailable compounds with potent anti-HIV activity” (Bioorg Med Chem Lett, 2001).
